In the library only some 3% were active in any assay of this set; here they are far more common.
Ecoli rRNA inh = selective bacterial rRNA inhibition in E. coli | E. coli WT GFP vs humanized-ribosome RFP mutants, fluorescence, 24 h; stronger effect = lower value; DMSO median 0, no signal -100 | GFP signal change (wild-type ribosome), % (concentration not given with the values) | 1.6% of 350,000 active;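 active = significant combined selectivity score with lowered wild-type GFP, culture density cut under 30%, mutant RFP and density less affected; inactive = any of these conditions unmet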
C2C12 statin = protects C2C12 myotubes from simvastatin toxicity | rescue of ATP level, % at 7.49 µM | ATP luminescence, 48 h; scaled: DMSO 0, geranylgeraniol control 100 | 0.78% of 330,000 active;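 active = mean ATP rescue above about 67%, or every replicate alone reaching that limit, limit read from the data, passing the limit was not always enough; inconclusive = no clear call, values can overlap the other calls; inactive = mean under the limit and some replicate under it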;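 note: myotubes were challenged with 10 µM simvastatin during compound exposure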
PGC1a acetyl inh = modulators of PGC1a acetylation; 0.17% of 350,000 active; U2OS PGC1a acetylation, AlphaScreen anti-acetyl-lysine; with virally co-expressed GCN5 acetyltransferase; inhibition, % at 15.6 µM;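 active = every replicate shows inhibition of at least 40%; inconclusive = mean inhibition at least 40% but some replicate below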
SIRT5 block = inhibitors of human sirtuin-5 desuccinylase; Q9NXA8; inhibition, % at 15 µM; Purified SirT5, succinyl-peptide AMC, trypsin-coupled fluorescence; 1.1% of 330,000 active; in the data active = inhibition above about 15%; inconclusive = no clear call, values can overlap the other calls
Target sequence (Q9NXA8 whole entry, looked up): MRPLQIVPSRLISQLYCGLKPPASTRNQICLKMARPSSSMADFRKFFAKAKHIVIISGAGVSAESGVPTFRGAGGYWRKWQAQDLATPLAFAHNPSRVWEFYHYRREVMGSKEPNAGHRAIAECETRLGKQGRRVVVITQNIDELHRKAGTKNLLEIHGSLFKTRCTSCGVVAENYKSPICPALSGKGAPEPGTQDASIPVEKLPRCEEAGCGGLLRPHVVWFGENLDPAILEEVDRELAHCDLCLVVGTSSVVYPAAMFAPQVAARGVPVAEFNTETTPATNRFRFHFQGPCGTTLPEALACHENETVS
Cneo AK release = causes C. neoformans cell lysis; lysis activity, % at 15 µM; 0.2% of 360,000 active; adenylate kinase release luminescence, 4 h; normalised: neutral wells 0, clomiphene wells 100;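 active = mean lysis activity across replicates of at least 80%, whatever share of replicates individually reach that level; inactive = mean lysis activity below 80%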
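Assay system: Cryptococcus neoformans yeast cells / Dosing: single-point compound dose / Timing: 4 h at 37 °C static, read 1 h later / Measured by: luminescence of released adenylate kinase using an AK detection reagent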
S100A4 inh HTS = inhibitors of human S100A4 binding to myosin IIA peptide | P26447 | S100A4/TAMRA-MyoIIA peptide fluorescence polarization | inhibition, % at 10.7 µM | 0.14% of 360,000 active | AID 652163;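 active = mean inhibition of at least 70% across replicates, with every replicate also reaching that level; inconclusive = mean inhibition reaches 70% but some replicates fall short; inactive = mean inhibition below 70%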
Target sequence (P26447 whole entry, looked up): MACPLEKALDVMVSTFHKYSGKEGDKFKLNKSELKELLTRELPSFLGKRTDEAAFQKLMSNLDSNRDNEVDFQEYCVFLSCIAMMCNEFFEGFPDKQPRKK
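assay system = human S100A4 monomer with TAMRA-labelled myosin IIA peptide | also added = labelled myosin peptide probe, 5 nM | incubation = 5 min between mix addition and reading | control set = DMSO and TFP controls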
Each line names hits and unclear results; the compound was inactive in the other large screens.

C[C@H](NC(=O)C[C@@H]1C=C[C@@H](NC(=O)Cc2ccccn2)[C@@H](CO)O1)c1ccccc1	none
CCS(=O)(=O)N1CC2(CN(Cc3cccc(Cl)c3)[C@H](CO)c3c2c2ccc(OC)cc2n3C)C1	SIRT5 block 26 (no result: C2C12 statin, Cneo AK release)
O=C(O)c1cccc(N2C(=O)/C(=C/c3ccc(SCc4ccc(Cl)cc4)o3)SC2=S)c1	SIRT5 block 20.9 (no result: C2C12 statin, PGC1a acetyl inh, Cneo AK release)
COc1cccc(-c2ccc([C@H]3[C@H]4CN(CC5CC5)CCCCN4[C@H]3CO)cc2)c1	none
O=C(NCC1CC1)[C@@H]1[C@@H](CO)[C@@H]2Cn3c(ccc(C4=CCCCC4)c3=O)[C@@H]2N1Cc1ccccc1F	none (no result: PGC1a acetyl inh)
CN(C)C(=O)C[C@H]1C[C@H]2c3cc(NC(=O)c4cccnc4)ccc3O[C@H]2[C@H](CO)O1	none
Cc1ccc(NC(=S)NC2CCSc3ccccc32)cc1 (centres undefined)	Ecoli rRNA inh -44 (no result: PGC1a acetyl inh)
O=C(Cn1cnc2c(cnn2-c2ccc(Cl)cc2)c1=O)NCC1CCCO1 (centres undefined)	C2C12 statin 85 (no result: Ecoli rRNA inh, SIRT5 block, S100A4 inh HTS)
COc1ccc(CN2CCC[C@]3(N[C@H](c4ccc(OC)cc4)[C@@H]4C(=O)N(C)C(=O)[C@@H]43)C2=O)cc1	none
CO[C@@H](CN(C)Cc1cc(F)ccc1F)[C@@H](C)CN([C@H](C)CO)S(=O)(=O)c1ccc(F)cc1	Cneo AK release 102 (no result: Ecoli rRNA inh)
O=S(=O)(NC1=NCCCCC1)c1ccc2sc(NS(=O)(=O)c3ccc4ccccc4c3)nc2c1	none
Cc1ccc(S(=O)(=O)N(C)C[C@H]2Oc3ncc(Br)cc3C(=O)N([C@H](C)CO)C[C@H]2C)cc1	none
O=S(=O)(Nc1nc2c(s1)CCCC2)c1ccc2ccccc2c1	C2C12 statin 123 (no result: Ecoli rRNA inh, SIRT5 block, S100A4 inh HTS)
Cc1nc2ccsc2c(=O)n1-c1ccc(Cl)cc1	none (no result: C2C12 statin, PGC1a acetyl inh, Cneo AK release)
O=C([C@@H]1[C@@H](CO)[C@@H]2Cn3c(ccc(C4=CCCC4)c3=O)[C@@H]2N1CC1CC1)N1CCCCC1	none (no result: PGC1a acetyl inh)
Cc1cccc(N2C(=O)C(Cl)=C(N3CCOCC3)C2=O)c1	PGC1a acetyl inh 81
N=c1c(C(=O)NC2CCCCC2)cc2c(=O)n3ccccc3nc2n1Cc1ccc(F)cc1	SIRT5 block 23 (no result: PGC1a acetyl inh)
Cc1nc(N2CCCCC2)sc1C(=O)c1ccc(SCCO)c([N+](=O)[O-])c1	Ecoli rRNA inh -20
COc1ccccc1NC(=O)N1CCCCN2[C@H](C1)[C@@H](c1ccc(C#CC3CC3)cc1)[C@@H]2CO	S100A4 inh HTS 81.2 (no result: Ecoli rRNA inh, C2C12 statin, PGC1a acetyl inh, Cneo AK release)
O=C(Cn1nc(-c2ccc(Cl)cc2)ccc1=O)NCC1COCCO1 (centres undefined)	SIRT5 block 18
CS(=O)(=O)Nc1ccc2c(c1)[C@H]1C[C@@H](CC(=O)NCc3ccc(-c4ccccc4)cc3)O[C@H](CO)[C@H]1O2	none (no result: SIRT5 block, S100A4 inh HTS)
CCCCCC(=O)NNC(=S)NC(=O)c1ccccc1[N+](=O)[O-]	Ecoli rRNA inh -32.2 (no result: C2C12 statin, PGC1a acetyl inh, Cneo AK release)
CCN1CCN(C(=O)C(C)Nc2ccc(OC)cc2OC)CC1 (centres undefined)	SIRT5 block 15 (no result: PGC1a acetyl inh)
C[C@@H]1CN([C@@H](C)CO)C(=O)c2cc(C#CC3CCCCC3)cnc2O[C@@H]1CN(C)C(=O)Nc1ccccc1	SIRT5 block 16
C[C@@H]1CN([C@@H](C)CO)C(=O)Cc2cc(NS(=O)(=O)c3ccccc3)ccc2O[C@H]1CN(C)Cc1ccc(Cl)c(Cl)c1	SIRT5 block 20.5
O=C(C[C@@H]1CC[C@H](NC(=O)c2cccc(F)c2)[C@H](CO)O1)NCc1ccc(Oc2ccccc2)cc1	none
O=C(NC1CCCC1)N1CCCCN2[C@@H](CO)[C@@H](c3ccc(-c4cccnc4)cc3)[C@@H]2C1	S100A4 inh HTS 98
O=C(Cc1ccccn1)NCC[C@H]1CC[C@H](NC(=O)Nc2ccc(C(F)(F)F)cc2)[C@H](CO)O1	PGC1a acetyl inh 48.1
CO[C@H]1CC[C@@H]2CCOc3c(C#N)cccc3C(=O)N(C)C[C@H](C)C(=O)N(C)C[C@@H]1O2	SIRT5 block 19.9
O=C(N/N=C/c1ccc[nH]1)c1ccccc1OCc1ccc(F)cc1	SIRT5 block 22 (no result: Cneo AK release)
C=CCOC(=O)C1=C(C)NC(=O)NC1C1CC=CCC1 (centres undefined)	C2C12 statin 117 (no result: Ecoli rRNA inh, SIRT5 block, Cneo AK release, S100A4 inh HTS)
COC(=O)C[C@@H]1CC[C@@H]2[C@H](COC[C@@H](O)CN2S(=O)(=O)c2ccc(F)cc2)O1	none
CCCN(C)C[C@H]1Oc2cc(-c3ccccc3)ccc2S(=O)(=O)N([C@H](C)CO)C[C@H]1C	none
O=C(/C=C/c1ccccc1[N+](=O)[O-])N1CCN(c2ccc(F)cc2)CC1	Ecoli rRNA inh -30 (no result: C2C12 statin, PGC1a acetyl inh)
COc1ccc(N2CCN(C(=O)C3Cc4ccccc4CN3C(=O)c3ccco3)CC2)cc1 (centres undefined)	none (no result: Ecoli rRNA inh)
COCC(=O)N(C)C[C@@H]1Oc2ncc(-c3ccc(C)cc3)cc2C(=O)N([C@H](C)CO)C[C@@H]1C	none
C[C@@H]1CCCCO[C@@H](CN(C)CC2CCCCC2)[C@H](C)CN([C@H](C)CO)C(=O)c2cc(NC(=O)CCCCCC(=O)Nc3ccccc3N)ccc2O1	SIRT5 block 20.4 (no result: C2C12 statin)
C[C@@H]1CCCCO[C@H](CN(C)S(C)(=O)=O)[C@H](C)CN([C@@H](C)CO)C(=O)c2cc(NC(=O)Nc3ccc(C(F)(F)F)cc3)ccc2O1	none (no result: C2C12 statin, PGC1a acetyl inh, SIRT5 block, Cneo AK release, S100A4 inh HTS)
C[C@@H]1CN([C@H](C)CO)C(=O)Cc2cc(NS(=O)(=O)c3ccc(Cl)cc3)ccc2O[C@H]1CN(C)Cc1ccc(Cl)c(Cl)c1	C2C12 statin 90.8
CCCC(=O)Nc1ccc2c(c1)C(=O)N(C)C[C@@H](OC)[C@H](C)CN(Cc1nccs1)[C@H](C)CO2	none
COc1ccc(NC(=O)Nc2cccc3c2O[C@@H](CN(C)Cc2ccc(Oc4ccccc4)cc2)[C@@H](C)CN([C@H](C)CO)C3=O)cc1	C2C12 statin inconclusive
CCCC#Cc1ccc2c(c1)O[C@H](CN(C)Cc1ccccc1)[C@H](C)CN([C@H](C)CO)S2(=O)=O	none (no result: SIRT5 block, Cneo AK release, S100A4 inh HTS)
N#Cc1cc2ccc(N3CCOCC3)cc2cc1C#N	Ecoli rRNA inh -34
Cc1csc(NC(=O)CSc2nc3[nH]c(=O)cc(O)c3s2)n1	C2C12 statin 175
Cc1ccc(NC(=O)c2ccncc2)cc1S(=O)(=O)N(C)C	none (no result: C2C12 statin, PGC1a acetyl inh)
O=C(O)CCC(=O)Nc1ccc(-c2nc3ccc(C(=O)c4ccccc4)cc3[nH]2)cc1	SIRT5 block 34
CCOCCCNC(=S)N1CCN(c2nc(-c3ccccc3)cs2)CC1	none
COc1ccc(-c2csc(NC(=O)c3c(C)noc3C)n2)cc1	none
COc1ccc(NC(=O)N(C)C[C@@H]2OCCCC[C@@H](C)Oc3ccc(NS(=O)(=O)c4ccc(F)cc4)cc3C(=O)N([C@H](C)CO)C[C@@H]2C)cc1	none (no result: C2C12 statin)
COc1ccccc1CN(C)CC(=O)Nc1ccc(Cl)cc1C(F)(F)F	Ecoli rRNA inh -34 (no result: PGC1a acetyl inh, Cneo AK release)
CC(C)NC(=O)Nc1ccc2c(c1)C(=O)N(C)[C@@H]1CC[C@@H](CC(=O)Nc3ccccc3)O[C@H]1CO2	none
C[C@@H]1CN([C@@H](C)CO)S(=O)(=O)c2ccc(C#C[C@@H](C)O)cc2O[C@H]1CN(C)Cc1ccc(-c2ccccc2)cc1	SIRT5 block 34.6

Assay outcomes deposited in PubChem BioAssay by Broad Institute.
